High-throughput results as filed in PubChem.
Hits are enriched below; roughly 2.2% of the tested compounds scored in any of these assays.
Mcl1 Noxa PPI = Mcl-1/Noxa binding inhibitors, primary screen, biochemical, TR-FRET, 1536-well; AID 1022, 2008; TR-FRET Mcl-1/Noxa peptide binding, 2 h; hit rate 1.5% among 220,000; Induced myeloid leukemia cell differentiation protein Mcl-1 (Homo sapiens), Q07820; inhibition, % at 21.7 µM;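 active = compounds that cut the protein-peptide binding signal by more than 50% relative to plate controls in a single-dose test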;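 also: His-tagged Mcl-1 with rhodamine Noxa BH3 peptide and terbium anti-His antibody; 0% = Mcl-1 plus Noxa peptide wells and 100% = peptide-only wells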
Target sequence (Q07820 whole entry, looked up): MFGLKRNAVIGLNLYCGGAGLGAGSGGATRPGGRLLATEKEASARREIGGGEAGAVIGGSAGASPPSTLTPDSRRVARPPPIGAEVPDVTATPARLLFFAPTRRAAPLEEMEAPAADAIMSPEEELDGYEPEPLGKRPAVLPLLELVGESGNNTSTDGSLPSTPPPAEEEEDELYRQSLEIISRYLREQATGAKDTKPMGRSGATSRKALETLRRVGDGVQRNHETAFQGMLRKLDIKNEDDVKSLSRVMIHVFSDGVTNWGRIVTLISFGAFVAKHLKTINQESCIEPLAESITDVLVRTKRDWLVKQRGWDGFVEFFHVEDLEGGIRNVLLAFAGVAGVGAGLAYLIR
RBBP9 inh = human RBBP9 inhibitors, primary screen, biochemical, fluorescence polarization, FP-Rh probe, HTS; Serine hydrolase RBBP9 (Homo sapiens), O75884; recombinant RBBP9; inhibition, % at 7.94 µM; hit rate 0.2% among 220,000;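 active = inhibition above the campaign mean of all tested compounds plus 3 SD, cut at about 14% in these data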;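 also: plate controls were DMSO wells with RBBP9 for no effect and wells lacking RBBP9 protein for full effect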
Target sequence (O75884 whole entry, looked up): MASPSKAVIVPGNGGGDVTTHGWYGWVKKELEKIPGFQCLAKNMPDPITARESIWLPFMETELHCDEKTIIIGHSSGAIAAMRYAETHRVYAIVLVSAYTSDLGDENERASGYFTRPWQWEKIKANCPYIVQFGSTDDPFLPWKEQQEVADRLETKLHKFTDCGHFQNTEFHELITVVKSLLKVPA
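Test system – recombinant human RBBP9 · Input – RBBP9 2.5 µM in dispensing solution, pre-mixing · Medium – Tris buffer pH 8.0, NaCl, Pluronic · Schedule – preincubation 30 min plus labeling 45 min at 25 °C · Measured by – fluorescence polarization · Measure – % inhibition · Controls – DMSO and no-protein wells · Replicates – one well per compound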
Mcl-1 Bim block = inhibitors of Bim peptide binding to Mcl-1, primary screen, biochemical, bead-based flow cytometry, multiplex; Induced myeloid leukemia cell differentiation protein Mcl-1 (Homo sapiens), Q07820; inhibition, % at 10 µM; Bim peptide-Mcl-1 binding; hit rate 0.1% among 190,000; in the data active = inhibition above about 40%;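 also: 0% = no compound tracer wells and 100% = peptide blocker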
Mcl1-Bid inh = Mcl-1/Bid binding inhibitors, primary screen, biochemical, TR-FRET, 1536-well; TR-FRET Mcl-1/Bid-Dy647 peptide binding; hit rate 0.97% among 220,000; Induced myeloid leukemia cell differentiation protein Mcl-1 (Homo sapiens), Q07820; inhibition, % at 21.7 µM;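 active = compounds that cut the binding signal by more than half at the single screening dose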;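 also: His-tagged Mcl-1 with europium anti-His antibody binding Bid BH3 peptide; 0% = Mcl-1 plus peptide wells and 100% = peptide-only wells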
EBV gp42 inh = Epstein-Barr virus gp42 inhibitors, primary screen, biochemical, uHTS, fluorescence polarization | Glycoprotein 42 (Epstein-Barr virus (strain AG876)), Q1HVG2 | Fluorescence polarization binding assay, mP read-out | inhibition, % (tested at 21.74 µM) | hit rate 0.42% among 220,000 | AID 1085, 2008; in the data active = inhibition above about 50%
MCL1-BIM inh = inhibitors of MCL1 binding to BIM-BH3, primary screen, biochemical, fluorescence polarization; hit rate 0.68% among 320,000; AID 2057, 2009; inhibition, % at 10.9 µM; Induced myeloid leukemia cell differentiation protein Mcl-1 (Homo sapiens), Q07820; GST-MCL1 / FITC-Bim-BH3 fluorescence polarization;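 active = inhibition above the mean inhibition of all tested compounds plus 3 SD, set per campaign, cut at about 40% in these data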;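 also: 0% = DMSO wells and 100% = unlabeled Bim-BH3 peptide control; higher means more loss of mP so more displacement of Bim peptide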
BCLXL inh confirm = Bcl-xL inhibitors blocking Bim BH3 binding, confirmation, counter-screen for MCL1 inhibitor project, biochemical, fluorescence polarization; shares compounds with MCL1-BIM inh; GST-Bcl-xL / FITC-Bim BH3 peptide FP binding; inhibition, % at 10.9 µM; hit rate 54% among 1,700; AID 2166, 2009;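 active = inhibition above a cutoff equal to the mean inhibition of all tested compounds plus 3 SD, cut at about 30% in these data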;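 also: 0% = DMSO wells and 100% = unlabeled Bim BH3 control peptide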
MCL1 BIM confirm = inhibitors of MCL1 binding to BIM-BH3, confirmation, biochemical, fluorescence polarization, triplicate; GST-MCL1 / FITC-Bim-BH3 fluorescence polarization; inhibition, % at 10.9 µM; hit rate 61% among 1,700; shares compounds with MCL1-BIM inh; AID 2168, 2009;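 active = inhibition above the average of all tested compounds plus 3 SD, cut at about 40% in these data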;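 also: 0% = DMSO wells and 100% = unlabeled Bim-BH3 control peptide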
* = called active by the depositor; . = not tested or not shown; + = active, no number.

SMILES	Mcl1 Noxa PPI	RBBP9 inh	Mcl-1 Bim block	Mcl1-Bid inh	EBV gp42 inh	MCL1-BIM inh	BCLXL inh confirm	MCL1 BIM confirm
O=C1/C(=C/c2cccc(Cl)c2)CSc2sccc21	7.4	-9.0	.	-6.3	-5.1	56.2*	8.9	4.8
Cc1ccc(N2CC(C(=O)N3CCOCC3)CC2=O)cc1Cl (configuration not stated)	.	.	.	.	.	-11.1	.	.
O=c1[nH]n2c(=O)c3c([nH]c2c1N=Nc1cccc(Cl)c1)CCC3	57.6*	-3.6	2.0	-169.8	52.4*	42.4*	17.8	39.8
COc1cccc(CNC(=O)CSc2nc3ccc(C)cc3[nH]2)c1	.	.	.	.	.	-4.7	.	.
COc1cccc(CN(C)C(=O)C2CC(=O)N(c3ccc4c(c3)OCCO4)C2)c1 (configuration not stated)	.	.	.	.	.	0.8	.	.
CCC1(c2ccccc2)NC(=O)N(CC(=O)Nc2ccc(OC)nc2)C1=O (configuration not stated)	.	.	.	.	.	+	168.2*	+
CCOC(=O)C(C)N1C(=O)S/C(=C\c2ccc(-c3ccccc3C(=O)O)o2)C1=O (configuration not stated)	.	.	.	.	.	58.2*	42.5*	61.8*
Cc1ccc(C(=O)OCC(=O)Nc2ccc(C(N)=O)cc2)s1	.	.	.	.	.	0.6	.	.
Cc1oc(-c2ccccc2F)nc1CS(=O)(=O)CC(=O)NC1CCCC(C)C1C (configuration not stated)	.	.	.	.	.	6.8	.	.
CC(C)(C)c1cc(C(=O)Nc2cccc3ccccc23)ccn1	0.5	0.1	-4.0	-2.5	-8.1	2.6	.	.
COc1cccc2c1NC(C(=O)O)C1CC=CC21 (configuration not stated)	100.7*	-3.0	6.0	74.8*	62.5*	96.2*	57.3*	90.0*
O=C(Nc1ccc(F)cc1)c1ccc(C(=O)N2CCCC(O)C2)cc1 (configuration not stated)	.	.	.	.	.	1.3	.	.
O=C(CSc1nc(-c2ccc(F)cc2)cs1)Nc1ccccn1	8.3	-6.7	-1.0	0.9	-25.7	64.1*	8.9	6.0
COC(=O)c1cn(CC(=O)Nc2ccc(F)cc2)c2ccccc12	5.5	-4.7	-2.0	-21.2	1.9	-5.1	.	.
COc1ccc(CNC(=O)C/C(C)=N/NC(=O)c2ccc(OC)cc2OC)cc1	.	.	.	.	.	4.9	.	.
Nc1ccc(-c2nc3ccc(N)cc3[nH]2)cc1	31.4	7.8	10.0	-41.8	-8.7	4.6	.	.
O=C1CCCc2oc3c(c21)CCCC3	3.9	3.1	0.0	-31.5	4.3	8.1	.	.
Cc1ccc(N=Nc2ccc(O)c3ncccc23)cc1C	-28.2	-4.2	2.0	-55.2	-4.7	16.7	.	.
Nc1nc(SCC(=O)N2CCc3ccccc32)[nH]c(=O)c1-c1ccccc1	-7.4	5.8	-2.0	-38.6	-23.4	12.5	.	.
CCOCCc1nnc(NC(=O)C2CC(=O)N(c3ccc(OCC)cc3)C2)s1 (configuration not stated)	.	.	.	.	.	-2.4	.	.
COC(=O)c1ccc(CN(c2ccc(C(=O)O)c(O)c2)S(=O)(=O)c2ccc(Cl)c([N+](=O)[O-])c2)cc1	.	.	.	.	.	6.8	.	.
O=C1/C(=C/c2cccc(F)c2)Oc2cc(O)ccc21	.	.	.	.	.	66.2*	83.3*	97.5*
COc1ccc(-n2c(C)ccc2-c2ccccc2)cn1	.	.	.	.	.	127.9*	88.8*	108.3*
Oc1ccc(C2=Nn3c(nnc3-c3ccco3)SC2)cc1O	38.5	3.4	33.0	-2.3	-21.9	60.5*	28.6	73.5*
COC(=O)CCCC1=CC2=CC(=O)C(C)(OC(=O)c3cccs3)C(=O)C2=CN1Cc1ccco1 (configuration not stated)	8.9	.	.	-82.4	-0.2	16.7	.	.
Cc1ccc2c3c(cccc13)-c1ccccc1C2=O	13.1	-6.2	11.0	-1.1	62.0*	42.1*	27.1	30.6
Cc1c(N)cc(N)cc1C(=O)O	1.5	-3.1	.	-148.8	-5.1	165.7*	67.1*	44.0*
